Inhibition and fold change (FC) data for 3 compounds are collected here from ChEMBL document CHEMBL5653631, “A Potent and Selective ULK1 Inhibitor Suppresses Autophagy and Sensitizes Cancer Cells to Nutrient Stress” (iScience, 2018).

The target in experiment [1] is Vascular endothelial growth factor receptor 1 (Homo sapiens) (UniProt P17948). Description: Inhibition of human recombinant FLT1 at 40 nM in presence of ATP by radiometric assay relative to control.
Experiment [2] concerns the target Serine/threonine-protein kinase PAK 3 (Homo sapiens) (UniProt O75914). Briefly: Inhibition of human recombinant PAK3 at 40 nM related to control ULK1.
The target of experiment [3] is Serine/threonine-protein kinase PLK3 (Homo sapiens) (UniProt Q9H4B4). Description: Inhibition of human recombinant PLK3 at 40 nM related to control ULK1.
Experiment [4] concerns the target Protein-tyrosine kinase 6 (Homo sapiens) (UniProt Q13882). Briefly: Inhibition of human recombinant BRK at 500 nM in presence of ATP by radiometric assay relative to control. The gist of the method: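 Part of a radiometric in vitro activity panel of 327 recombinant human kinases. Each kinase was tested in duplicate at one inhibitor concentration. Activity remaining was expressed as a percentage of the vehicle control, and percent inhibition was taken as 100 minus that value.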

In experiment [5] the target is Calcium/calmodulin-dependent protein kinase type 1 (Homo sapiens) (UniProt Q14012). Description: Inhibition of human recombinant CaMK1a at 500 nM in presence of ATP by radiometric assay relative to control.
Experiment [6] addresses T1, Eukaryotic elongation factor 2 kinase (Homo sapiens) (UniProt O00418).
T1 sequence (whole entry): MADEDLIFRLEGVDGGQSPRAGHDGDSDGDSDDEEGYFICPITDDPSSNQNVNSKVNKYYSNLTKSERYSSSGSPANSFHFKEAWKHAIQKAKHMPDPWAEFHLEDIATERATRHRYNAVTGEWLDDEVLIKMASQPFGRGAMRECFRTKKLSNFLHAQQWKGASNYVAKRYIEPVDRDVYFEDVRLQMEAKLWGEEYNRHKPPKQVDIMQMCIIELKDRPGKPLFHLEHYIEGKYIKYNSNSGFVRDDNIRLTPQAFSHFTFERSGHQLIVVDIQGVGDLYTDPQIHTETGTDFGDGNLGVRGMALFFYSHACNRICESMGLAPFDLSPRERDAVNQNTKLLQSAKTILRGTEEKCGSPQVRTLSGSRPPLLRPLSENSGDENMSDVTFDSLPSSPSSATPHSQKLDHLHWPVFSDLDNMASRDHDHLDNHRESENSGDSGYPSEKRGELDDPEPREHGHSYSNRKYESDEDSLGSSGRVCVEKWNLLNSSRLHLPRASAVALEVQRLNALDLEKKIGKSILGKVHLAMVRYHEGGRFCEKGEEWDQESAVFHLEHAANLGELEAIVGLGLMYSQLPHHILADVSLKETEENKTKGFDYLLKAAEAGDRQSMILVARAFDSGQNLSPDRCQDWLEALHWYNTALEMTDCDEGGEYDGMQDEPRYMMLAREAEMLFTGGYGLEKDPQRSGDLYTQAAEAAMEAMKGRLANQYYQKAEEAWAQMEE
Description: Inhibition of human recombinant eEF2K at 500 nM related to control ULK1.

Experiment [7] concerns the target T2, Muscle, skeletal receptor tyrosine-protein kinase (Homo sapiens) (UniProt O15146).
T2 sequence (whole entry): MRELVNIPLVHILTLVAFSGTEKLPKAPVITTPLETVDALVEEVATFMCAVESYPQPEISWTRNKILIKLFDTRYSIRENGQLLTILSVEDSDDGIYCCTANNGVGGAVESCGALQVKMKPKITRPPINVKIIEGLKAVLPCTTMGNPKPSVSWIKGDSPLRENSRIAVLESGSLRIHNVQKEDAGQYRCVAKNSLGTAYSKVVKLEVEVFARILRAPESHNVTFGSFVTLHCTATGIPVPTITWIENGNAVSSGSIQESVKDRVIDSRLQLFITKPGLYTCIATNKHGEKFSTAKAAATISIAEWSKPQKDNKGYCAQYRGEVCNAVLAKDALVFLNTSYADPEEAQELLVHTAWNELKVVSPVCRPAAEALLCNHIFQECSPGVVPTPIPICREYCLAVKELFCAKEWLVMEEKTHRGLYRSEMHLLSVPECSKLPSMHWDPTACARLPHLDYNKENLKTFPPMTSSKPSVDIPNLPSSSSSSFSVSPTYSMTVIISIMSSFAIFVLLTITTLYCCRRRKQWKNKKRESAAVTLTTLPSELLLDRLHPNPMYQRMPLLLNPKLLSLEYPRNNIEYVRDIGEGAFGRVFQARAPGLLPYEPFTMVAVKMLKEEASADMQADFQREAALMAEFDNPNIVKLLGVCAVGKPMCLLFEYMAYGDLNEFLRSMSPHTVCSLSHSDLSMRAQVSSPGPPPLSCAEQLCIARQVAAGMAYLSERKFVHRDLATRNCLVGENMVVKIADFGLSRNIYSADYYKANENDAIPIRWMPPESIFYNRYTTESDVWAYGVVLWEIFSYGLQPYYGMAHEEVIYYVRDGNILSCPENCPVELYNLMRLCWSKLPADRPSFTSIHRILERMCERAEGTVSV
Briefly: Inhibition of human recombinant MUSK at 500 nM in presence of ATP by radiometric assay relative to control.

In experiment [8] the target is TRAF2 and NCK-interacting protein kinase (Homo sapiens) (UniProt Q9UKE5). Briefly: Inhibition of human recombinant TNIK at 15 nM related to control ULK1.
In experiment [9] the target is High affinity nerve growth factor receptor (Homo sapiens) (UniProt P04629). Briefly: Inhibition of human recombinant TRKA at 15 nM related to control ULK1.
The species named for experiment [10] is Homo sapiens. Description: Inhibition of human recombinant ABL at 15 nM in presence of ATP by radiometric assay relative to control. The gist of the method: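 Panel of 327 recombinant human kinases in radiometric activity assays, each screened in duplicate at a single inhibitor concentration; percent activity remaining relative to vehicle control, percent inhibition taken as 100 minus activity remaining.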

In experiment [11] the target is T3, Serine/threonine-protein kinase Nek2 (Homo sapiens) (UniProt P51955).
T3 sequence (whole entry): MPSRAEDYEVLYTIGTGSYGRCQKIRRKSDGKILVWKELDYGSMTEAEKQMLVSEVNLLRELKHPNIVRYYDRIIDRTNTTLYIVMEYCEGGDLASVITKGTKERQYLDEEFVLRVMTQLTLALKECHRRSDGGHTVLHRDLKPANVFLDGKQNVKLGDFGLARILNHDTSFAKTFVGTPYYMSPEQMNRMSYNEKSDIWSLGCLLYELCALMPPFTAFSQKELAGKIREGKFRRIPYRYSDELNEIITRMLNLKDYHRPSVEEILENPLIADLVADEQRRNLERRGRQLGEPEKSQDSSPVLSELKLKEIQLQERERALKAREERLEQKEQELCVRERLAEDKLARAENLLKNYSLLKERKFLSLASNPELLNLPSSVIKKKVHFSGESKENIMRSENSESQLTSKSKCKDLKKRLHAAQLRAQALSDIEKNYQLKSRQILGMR
Briefly: Inhibition of human recombinant NEK2 at 15 nM in presence of ATP by radiometric assay relative to control.

For orientation: inhibition means the percentage by which the read-out fell short of the control.

Serine/threonine-protein kinase PLK3 (Homo sapiens), sequence (Q9H4B4 whole entry, looked up): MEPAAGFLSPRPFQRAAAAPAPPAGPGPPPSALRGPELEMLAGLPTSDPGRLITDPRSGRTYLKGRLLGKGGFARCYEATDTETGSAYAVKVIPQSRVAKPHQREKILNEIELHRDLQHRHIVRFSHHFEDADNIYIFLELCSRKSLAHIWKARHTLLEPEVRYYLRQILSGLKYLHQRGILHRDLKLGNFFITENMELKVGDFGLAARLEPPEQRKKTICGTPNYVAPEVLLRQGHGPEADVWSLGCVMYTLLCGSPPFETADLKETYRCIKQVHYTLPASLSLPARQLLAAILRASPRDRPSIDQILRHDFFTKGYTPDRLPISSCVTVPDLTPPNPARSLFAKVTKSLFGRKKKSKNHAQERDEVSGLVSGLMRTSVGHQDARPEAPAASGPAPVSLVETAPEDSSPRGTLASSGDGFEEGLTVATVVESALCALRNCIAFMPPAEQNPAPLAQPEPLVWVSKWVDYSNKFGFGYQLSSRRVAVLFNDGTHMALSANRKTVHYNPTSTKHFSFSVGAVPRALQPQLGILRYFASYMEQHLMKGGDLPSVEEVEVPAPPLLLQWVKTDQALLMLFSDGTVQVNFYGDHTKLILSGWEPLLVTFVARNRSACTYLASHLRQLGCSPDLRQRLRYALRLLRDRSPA
High affinity nerve growth factor receptor (Homo sapiens), sequence (P04629 33-796 limits assumed): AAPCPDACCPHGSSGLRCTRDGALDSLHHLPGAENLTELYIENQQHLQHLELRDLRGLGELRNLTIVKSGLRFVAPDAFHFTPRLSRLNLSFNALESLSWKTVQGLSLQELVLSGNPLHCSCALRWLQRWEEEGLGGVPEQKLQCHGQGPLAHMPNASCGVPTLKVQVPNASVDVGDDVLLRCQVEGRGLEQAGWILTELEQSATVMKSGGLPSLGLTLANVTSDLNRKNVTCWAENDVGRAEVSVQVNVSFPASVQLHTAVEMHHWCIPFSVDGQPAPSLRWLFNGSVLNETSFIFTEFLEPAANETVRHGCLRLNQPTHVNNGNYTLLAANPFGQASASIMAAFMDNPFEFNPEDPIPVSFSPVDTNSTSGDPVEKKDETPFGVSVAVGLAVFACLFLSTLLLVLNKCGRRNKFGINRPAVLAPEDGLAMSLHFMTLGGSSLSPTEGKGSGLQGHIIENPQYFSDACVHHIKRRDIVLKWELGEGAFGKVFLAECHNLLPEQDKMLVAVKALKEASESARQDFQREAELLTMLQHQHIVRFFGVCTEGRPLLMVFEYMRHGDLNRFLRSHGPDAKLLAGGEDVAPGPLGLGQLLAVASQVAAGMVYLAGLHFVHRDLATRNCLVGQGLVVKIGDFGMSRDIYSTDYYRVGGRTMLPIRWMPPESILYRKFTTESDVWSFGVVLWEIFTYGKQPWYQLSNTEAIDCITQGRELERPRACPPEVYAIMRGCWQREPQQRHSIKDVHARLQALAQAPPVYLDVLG
Protein-tyrosine kinase 6 (Homo sapiens), sequence (Q13882 whole entry, looked up): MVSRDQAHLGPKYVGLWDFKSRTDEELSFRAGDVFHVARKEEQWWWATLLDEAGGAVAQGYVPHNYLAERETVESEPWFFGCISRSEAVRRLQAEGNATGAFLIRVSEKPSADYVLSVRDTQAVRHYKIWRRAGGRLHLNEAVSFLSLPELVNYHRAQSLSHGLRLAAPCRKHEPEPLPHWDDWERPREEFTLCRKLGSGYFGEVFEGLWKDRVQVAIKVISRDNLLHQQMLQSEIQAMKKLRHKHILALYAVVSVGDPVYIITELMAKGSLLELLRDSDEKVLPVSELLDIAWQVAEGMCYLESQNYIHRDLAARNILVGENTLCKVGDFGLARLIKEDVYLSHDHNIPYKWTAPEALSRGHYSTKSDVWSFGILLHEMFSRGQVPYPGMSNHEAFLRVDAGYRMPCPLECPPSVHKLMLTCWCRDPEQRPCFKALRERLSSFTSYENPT
Vascular endothelial growth factor receptor 1 (Homo sapiens), sequence (P17948 whole entry): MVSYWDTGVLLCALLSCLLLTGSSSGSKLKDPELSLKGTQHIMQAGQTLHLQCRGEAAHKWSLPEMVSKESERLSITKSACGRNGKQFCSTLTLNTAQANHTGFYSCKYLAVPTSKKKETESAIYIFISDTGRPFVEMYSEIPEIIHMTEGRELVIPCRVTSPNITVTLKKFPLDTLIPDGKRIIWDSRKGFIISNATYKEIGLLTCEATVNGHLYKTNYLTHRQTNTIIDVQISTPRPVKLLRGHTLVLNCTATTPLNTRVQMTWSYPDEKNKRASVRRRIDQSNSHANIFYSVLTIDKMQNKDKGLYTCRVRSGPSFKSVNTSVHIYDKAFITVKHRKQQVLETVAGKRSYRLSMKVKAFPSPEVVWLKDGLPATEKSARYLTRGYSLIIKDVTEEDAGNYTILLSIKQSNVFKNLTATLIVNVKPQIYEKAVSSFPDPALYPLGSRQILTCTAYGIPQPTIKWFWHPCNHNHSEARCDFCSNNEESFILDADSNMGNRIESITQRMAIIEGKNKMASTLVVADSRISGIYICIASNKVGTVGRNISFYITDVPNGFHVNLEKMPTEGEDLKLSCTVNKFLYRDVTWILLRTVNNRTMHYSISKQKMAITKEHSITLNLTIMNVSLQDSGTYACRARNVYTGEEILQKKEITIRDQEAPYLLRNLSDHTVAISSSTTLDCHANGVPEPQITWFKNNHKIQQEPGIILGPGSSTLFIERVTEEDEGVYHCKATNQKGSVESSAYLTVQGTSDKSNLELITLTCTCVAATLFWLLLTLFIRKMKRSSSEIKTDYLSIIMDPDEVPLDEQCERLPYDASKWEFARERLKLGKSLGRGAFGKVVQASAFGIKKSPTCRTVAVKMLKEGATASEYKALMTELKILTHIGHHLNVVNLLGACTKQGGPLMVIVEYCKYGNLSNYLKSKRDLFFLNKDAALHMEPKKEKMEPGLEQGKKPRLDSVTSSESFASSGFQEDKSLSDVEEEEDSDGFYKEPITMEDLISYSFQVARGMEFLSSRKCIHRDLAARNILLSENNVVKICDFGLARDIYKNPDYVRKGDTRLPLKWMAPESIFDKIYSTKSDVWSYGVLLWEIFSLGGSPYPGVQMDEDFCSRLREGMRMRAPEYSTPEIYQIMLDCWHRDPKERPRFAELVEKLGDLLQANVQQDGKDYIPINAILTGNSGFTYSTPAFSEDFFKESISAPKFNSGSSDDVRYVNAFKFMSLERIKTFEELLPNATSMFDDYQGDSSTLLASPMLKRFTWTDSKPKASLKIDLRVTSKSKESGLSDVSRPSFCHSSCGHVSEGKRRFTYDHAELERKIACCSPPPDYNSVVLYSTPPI
Calcium/calmodulin-dependent protein kinase type 1 (Homo sapiens), sequence (Q14012 whole entry, looked up): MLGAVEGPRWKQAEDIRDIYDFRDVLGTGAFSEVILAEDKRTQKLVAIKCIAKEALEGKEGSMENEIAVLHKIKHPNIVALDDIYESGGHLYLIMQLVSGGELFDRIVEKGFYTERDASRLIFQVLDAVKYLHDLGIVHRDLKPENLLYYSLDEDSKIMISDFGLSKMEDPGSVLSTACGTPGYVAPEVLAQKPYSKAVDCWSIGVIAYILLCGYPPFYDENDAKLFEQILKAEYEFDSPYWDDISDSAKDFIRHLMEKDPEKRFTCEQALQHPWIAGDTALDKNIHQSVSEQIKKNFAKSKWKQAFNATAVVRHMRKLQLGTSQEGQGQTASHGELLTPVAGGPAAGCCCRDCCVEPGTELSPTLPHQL
Serine/threonine-protein kinase PAK 3 (Homo sapiens), sequence (O75914 whole entry, looked up): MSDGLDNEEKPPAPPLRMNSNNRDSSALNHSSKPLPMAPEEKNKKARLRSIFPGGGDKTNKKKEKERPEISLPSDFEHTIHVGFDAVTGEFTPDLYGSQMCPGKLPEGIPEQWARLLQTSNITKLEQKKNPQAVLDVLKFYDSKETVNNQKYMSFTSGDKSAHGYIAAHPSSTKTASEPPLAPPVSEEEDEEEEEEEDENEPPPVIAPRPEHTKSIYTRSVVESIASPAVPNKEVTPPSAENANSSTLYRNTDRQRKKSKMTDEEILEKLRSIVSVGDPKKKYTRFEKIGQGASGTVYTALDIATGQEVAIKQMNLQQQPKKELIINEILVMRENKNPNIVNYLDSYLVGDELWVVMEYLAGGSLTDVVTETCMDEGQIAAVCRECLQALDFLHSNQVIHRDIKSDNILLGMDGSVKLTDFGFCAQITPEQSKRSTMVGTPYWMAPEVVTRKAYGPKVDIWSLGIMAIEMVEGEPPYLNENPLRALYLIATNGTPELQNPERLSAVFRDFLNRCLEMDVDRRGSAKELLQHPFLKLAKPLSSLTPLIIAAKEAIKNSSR

As for `O=C(N[C@@H](C1CC1)C(F)(F)F)c1cc(-c2cnn3cc(-c4ccc(F)cc4)cnc23)cs1`, the inhibition in experiment [1] was 18%. The fold change (FC) in experiment [2] and in experiment [3] was 0 in each case.
On to `CNC(=O)c1ccccc1Oc1nc(Nc2cc(OC)c(OC)c(OC)c2)ncc1Br`, for which the inhibition was found to be 2% in experiment [4], 0% in experiment [5] and 34% in experiment [7]. For the same compound, the fold change (FC) in experiment [6] was found to be 0.19.
Turning to `CC(C)[C@H](NC(=O)c1cc(-c2cnn3cc(-c4ccc(OCCN5CCCCC5)cc4)cnc23)cs1)C(F)(F)F`, the results for the fold change (FC) in [8] and in experiment [9] were 0.06 and 0, respectively. In addition, the figures for the inhibition in [10] and in experiment [11] were 82% and 12%, respectively.
